Results on 19 molecules are retold here after PubChem BioAssay.

The nature of test [1]: OD615 S. cerevisiae growth inhibition, permissive medium, pilot counter-assay, permissive growth control for S. cerevisiae lifespan shortening project (AID 705;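 active means growth inhibition above 25% in both replicates, a cutoff set 3 SD above the mean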). The following applies: OD615, 24 h, at 10 µM, hits give high values. In outline:
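System: engineered DeaD yeast; Medium: permissive raffinose/galactose medium; Compound dosing: 10 µM single dose, 0.25% DMSO; Incubation: 4 h cell pre-growth, 24 h exposure at 30 °C; Technique: OD at 615 nm; Evaluation: growth inhibition from lowered OD615 after 24 h.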

Test [2] can be described thus: Restrictive medium S. cerevisiae growth inhibition, OD615, pilot screen of yeast lifespan reduction project, restrictive growth control (AID 706;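 active means growth inhibition above a set limit, 3 SD over mean compound inhibition, in both replicates, cut at about 43% in these data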;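 further: modified DeaD lifespan yeast strain shifted to restrictive glucose medium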). The following applies: OD615, 48 h, at 10 µM, hits give high values. In outline: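 Material: modified S. cerevisiae; buffer or medium: CSMM-D glucose medium; doses: one concentration, 10 µM final, 0.25% DMSO; incubation: 48 h compound exposure at 30 °C; detection: optical density at 615 nm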

The nature of test [3]: viability gain of MRP-1-high H69AR cells under doxorubicin, pilot screen, MRP-1 activator project, CellTiter-Glo, duplicate (AID 807;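 active means viability increase at or above a cutoff of the median across tested compounds plus 3 SD, cut at about 8.5% in these data, passing the limit was not always enough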;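 further: compound pretreatment 18-22 h then 72 h combined with doxorubicin; 0% = doxorubicin alone and 100% = vehicle without doxorubicin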). The settings on record: H69AR viability with doxorubicin, CellTiter-Glo luminescence; at 10 µM; hits give high values. A general note: In ATP-based viability assays light output follows the ATP content of the culture.
Test [4] can be described thus: growth suppression of PTEN-deleted HCT116, pilot screen, cell-based, HCT116 clonal line, CellTiter-Glo (AID 824;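 active means viability at or below 27.92% in each of two runs, the all-compound median minus 4 SD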;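 further: 0% = 20 µM Hyamine control and 100% = vehicle cell control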). The following applies: 60 h, at 10 µM, hits give low values.
Test [5] is described as follows: inhibitors of the yeast RAM network, pilot screen, dse1pr::URA3 reporter, 5-FOA selection (AID 869).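 Further: 0% = DMSO wells with no growth and 100% = 10 µM 1-NA-PP1 with full growth; RAM network block rescues cells from 5-FOA so hits raise OD615 growth.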 The following applies: S. cerevisiae dse1pr::URA3 5-FOA growth, OD615, 2 d; at 10 µM; hits give high values; strain carries analog-sensitive mutant Cbk1 kinase.
Test [6] can be described thus: RAM signaling pathway blockade in yeast – S. cerevisiae, Pdr1DBD-CYC8 efflux-inhibited sensitized strain, primary screen (AID 1298;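 active means RAM network inhibition above 8.4% in each of two replicates, 3 SD over the compound average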;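 further: 0% = DMSO untreated cells without growth and 100% = 10 µM 1-NA-PP1 full growth; higher means more yeast growth rescued from 5-FOA killing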). The following applies: S. cerevisiae cbk1-as DSE1-URA3 strain, 5-FOA growth OD615, 2 d; at 50 µM; hits give high values.
The nature of test [7]: growth suppression of beta-catenin knockout HCT116, pilot screen, human colon tumor cells (AID 823;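 active means cell viability at or below a set limit in both duplicate runs, the limit being the all-compound median minus 4 SD, cut at about 23% in these data, passing the limit was not always enough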;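 further: 0% = wells killed by 20 µM Hyamine and 100% = untreated DMSO cell wells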). The following applies: CellTiter-Glo, 60 h, at 10 µM, hits give low values.

A number with no mark means an inactive call. Results filed as inconclusive are left out. Active and inactive are the calls of the source.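 How the source made its calls, unless noted: active means inhibition over a set limit, the all-compound mean plus 3 SD, in both replicate runs; inconclusive means over that limit in just one replicate run; inactive means at or under that limit in both runs.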

Take `CCOC(=O)N1CCN(C(=O)c2ccc(CN(c3ccc(C)c(C)c3)S(C)(=O)=O)cc2)CC1`: the growth inhibition in test [1] was -11.1%; in test [2] it was -1.85%. Moreover, in test [3], the viability increase is -2.96%. The viability (usually a read-out of living cells in per cent, often relative to untreated cells) in test [4] is 99.4%. Moreover, the inhibition (as a rule, the drop in the measured response relative to a control, in per cent) in test [5] was 0.115%. For the same molecule, the RAM network inhibition in test [6] was 5.73%.

In the case of `O=C(CSc1nc(-c2ccco2)cc(C(F)(F)F)n1)Nc1ccc(C(=O)N2CCCCC2)cc1`, the values for the growth inhibition in test [1] and in test [2] were 0.645% and -0.65%, respectively. In test [3], the viability increase was -2.87%. Moreover, the inhibition in test [5] was 1.97%. In addition, the RAM network inhibition in test [6] was 3.42%.

In the case of `O=C(Nc1nnc(-c2cccs2)o1)c1cccc(Oc2ccccc2)c1`, the figures for the growth inhibition in test [1] and in test [2] were 16.2% and 24.4%, respectively. In test [3], the viability increase is -6.06%. Also, the inhibition in test [5] was 1.83%. For the same molecule, the RAM network inhibition in test [6] is 2.76%.

`Cc1onc(-c2ccccc2Cl)c1C(=O)N1CCN(c2cccc(Cl)c2)CC1`: the growth inhibition in test [1] was -18.9%; in test [2] it was -13.7%. Besides, the viability increase in test [3] was -6.53%. In addition, the viability in test [4] was 22% (active). For the same molecule, the inhibition in test [5] is 2.73%. In test [6], the RAM network inhibition is 10.4%.

For the molecule `COc1ccc(NC(=O)NCCCN2CCN(c3cc(C)ccc3C)CC2)cc1`, the growth inhibition in test [1] was -11.2%; in test [2], -19.5%. Further, in test [3], the viability increase was -6.14%. Moreover, the inhibition in test [5] was 0.485%. Further, the RAM network inhibition in test [6] is 2.1%.

Regarding `Cc1noc(/C=C/N(C)C)c1S(=O)(=O)N1CCCC(C(=O)Nc2ccc3c(c2)OCO3)C1` (stereo not given), the figures for the growth inhibition in test [1] and in test [2] were -1.3% and -0.88%, respectively. In addition, the results for the viability in test [7] and in test [4] were 89.1% and 89.7%, respectively. For the same molecule, the inhibition in test [5] is 2.2%. Besides, in test [6], the RAM network inhibition is 7.17%.

As to `CN(C)S(=O)(=O)c1ccc(S(=O)(=O)N2CCN(CCC#N)CC2)cc1`, the growth inhibition in test [1] was -0.96%; in test [2], 2.05%. For the same molecule, the results for the viability in test [7] and in test [4] were 102% and 101%, respectively. In test [5], the inhibition is 0.005%. The RAM network inhibition in test [6] was -1.81%.

`O=C(Nc1nnc(-c2cccs2)o1)c1cccc(F)c1`: the growth inhibition was -18.7% in test [1] and 9.29% in test [2]. Further, the viability increase in test [3] was -1.42%. The inhibition in test [5] is 0.745%. Also, the RAM network inhibition in test [6] was 3.47%.

On to `COc1cc(C(=O)NCc2ccc3c(c2)OCO3)ccc1OCc1c(C)noc1C`, for which the figures for the growth inhibition in test [1] and in test [2] were 2.15% and -2.32%, respectively. Moreover, the viability increase in test [3] was -1.5%. The viability in test [4] is 95.1%. The inhibition in test [5] is 2.5%. For the same molecule, in test [6], the RAM network inhibition was 3.79%.

As to `c1coc(CNc2c3c(nc4ccccc24)CCC3)c1`, the growth inhibition in test [1] was -9.23%; in test [2], -0.365%. The viability increase in test [3] was -5.72%. In addition, in test [5], the inhibition was -0.205%. In addition, the RAM network inhibition in test [6] is 0.83%.

`COc1cccc(C(=O)Nc2nnc(-c3ccc(Cl)cc3)o2)c1`: the growth inhibition was 2.17% in test [1] and 2.42% in test [2]. Further, the viability increase in test [3] was -3.33%. For the same molecule, in test [5], the inhibition is 1.6%. Further, the RAM network inhibition in test [6] was -1.16%.

In the case of `COc1ccccc1CNC(=O)CN1CCN(Cc2ccc(Cl)cc2)C1=O`, the values for the growth inhibition in test [1] and in test [2] were 7.3% and 10.3%, respectively. The figures for the viability in test [7] and in test [4] were 98.3% and 92.5%, respectively. Further, the inhibition in test [5] is 1.5%. Moreover, in test [6], the RAM network inhibition was 0.67%.

In the case of `COCCCNC(=O)c1cn(C)c(=O)c2cc(OC)c(OC)cc12`, the growth inhibition is -8.69% in test [1] and -8.96% in test [2]. Besides, the viability increase in test [3] is -2.69%. Moreover, the viability in test [4] was 103%. In addition, in test [5], the inhibition was 1.8%. The RAM network inhibition in test [6] is 0.56%.

In the case of `O=C1C=C(NCc2ccco2)CC(c2ccc(Cl)cc2)C1` (stereo not given), the growth inhibition in test [1] was -7.5%; in test [2], -22.3%. Besides, the viability increase in test [3] is -2.53%. In addition, the viability in test [4] is 66.6%. In addition, the inhibition in test [5] was 1.2%. For the same molecule, the RAM network inhibition in test [6] is 3.64%.

Turning to `Cc1cccc(N(C)c2cc(C)nc3nc(C)nn23)c1`, the growth inhibition in test [1] was -14.5%; in test [2], -6.39%. Besides, the values for the viability in test [7] and in test [4] were 64.8% and 53.3%, respectively. In addition, the inhibition in test [5] is 2.03%. Moreover, the RAM network inhibition in test [6] was 5.5%.

`CCOC(=O)C1=C(C)N=c2s/c(=C\c3ccncc3)c(=O)n2C1c1ccc2c(c1)OCO2` (stereo not given): the figures for the growth inhibition in test [1] and in test [2] were -12% and 23.8%, respectively. In addition, the viability increase in test [3] was -7.87%. The inhibition in test [5] is 3.46%. In addition, the RAM network inhibition in test [6] is 8.86%.

As for `CSc1nc(N2CCN(CCO)CC2)c2sc3nc(-c4ccco4)c4c(c3c2n1)CCC4`, the values for the growth inhibition in test [1] and in test [2] were -5.56% and -10.7%, respectively. In addition, the viability increase in test [3] was -8.19%. The inhibition in test [5] is -1.67%. Besides, in test [6], the RAM network inhibition was -2.9%.

Regarding `COc1cc(C(=O)N2CCN(c3ccc(C)cc3C)CC2)cc(OC)c1OC`, the growth inhibition was -4.88% in test [1] and 2.84% in test [2]. Also, in test [3], the viability increase is -5%. The inhibition in test [5] is 0.135%. Also, the RAM network inhibition in test [6] was 4.77%.

As to `O=c1c2c(nc3c(-c4ccccc4)c[nH]n13)CCCC2`, the growth inhibition was -7.02% in test [1] and -8.55% in test [2]. Besides, the viability increase in test [3] is -5.26%. In test [4], the viability was 49.2%. Moreover, in test [5], the inhibition was 1.02%. Besides, the RAM network inhibition in test [6] is 0.27%.
